Molecules are shown by their SMILES. pEC50, pKi: −log10 of the molar value.

These results are taken from BindingDB's records for doi:10.1021/acs.jmedchem.7b00976 (Leipzig University, 2017).

Test [1] concerns the target T1, Neuropeptide Y receptor type 4 (Homo sapiens, UniProt P50391). Description: Effect on peptide YY-mediated displacement of 125I-pancreatic polypeptide from human C-terminal eYFP-tagged NY4 receptor expressed in HEK293 cell membranes assessed as peptide YY pKi at 30 uM after 5 hrs by scintillation counting (Rvb = 8 +/- 0.2 No_unit).
In test [2] the target is T1, Neuropeptide Y receptor type 4. Description: Positive allosteric modulation of human C-terminal eYFP-tagged NY4 receptor expressed in HEK293 cells assessed as potentiation of pancreatic polypeptide-induced arrestin 3 recruitment by measuring pancreatic polypeptide pEC50 at 30 uM after 30 mins by BRET assay (Rvb = 8.3 +/- 0.12 No_unit).
The target is the same in test [3]. Briefly: Positive allosteric modulation of human C-terminal eYFP-tagged NY4 receptor expressed in HEK293 cells assessed as potentiation of peptide YY-induced arrestin 3 recruitment by measuring peptide YY EC50 at 30 uM after 30 mins by BRET assay (Rvb = 1600 nM).
Test [4] is described as follows: Positive allosteric modulation of human C-terminal eYFP-fused human NY1 receptor expressed in African green monkey COS7 cells co-expressing delta6Galphaqi4-myr assessed as potentiation of neuropeptide Y-mediated Ca2+ flux by measuring […] at 30 uM treated at 20 secs post baseline detection followed by addition of neuro. (In general: Calcium flux is commonly read through the fluorescence of an indicator in the cells.)

Test [5] deals with T1, Neuropeptide Y receptor type 4. Description: Positive allosteric modulation of human C-terminal eYFP-tagged NY4 receptor expressed in HEK293 cells assessed as potentiation of peptide YY-induced arrestin 3 recruitment by measuring peptide YY pEC50 at 30 uM after 30 mins by BRET assay (Rvb = 5.8 +/- 0.20 No_unit). A general note: Recruitment of arrestin is a read-out of receptor activation apart from second messengers.

Test [6] in a line: Positive allosteric modulation of human NY4 receptor expressed in African green monkey COS7 cells co-expressing delta6Galphaqi4-myr assessed as potentiation of neuropeptide Y induced-calcium flux by measuring neuropeptide Y EC50 at 30 uM treated at 20 secs post baseline detection followed by addition of neuropeptide Y after 140 secs by Fluo2-.
Test [7] addresses T2, Neuropeptide Y receptor type 2 (Homo sapiens, UniProt P49146).
T2 sequence (P49146 whole entry): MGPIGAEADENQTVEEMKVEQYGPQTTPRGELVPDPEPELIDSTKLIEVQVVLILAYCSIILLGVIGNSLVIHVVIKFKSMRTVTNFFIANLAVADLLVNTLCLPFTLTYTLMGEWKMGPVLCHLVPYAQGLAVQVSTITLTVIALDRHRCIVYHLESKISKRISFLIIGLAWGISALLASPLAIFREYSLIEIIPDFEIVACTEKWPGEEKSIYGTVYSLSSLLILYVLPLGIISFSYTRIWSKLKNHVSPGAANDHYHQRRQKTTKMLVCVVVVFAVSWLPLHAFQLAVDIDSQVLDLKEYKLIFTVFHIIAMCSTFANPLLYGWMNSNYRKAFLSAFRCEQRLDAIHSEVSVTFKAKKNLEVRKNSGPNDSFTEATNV
Briefly: ASSAY_NAME: ChEMBL_1668994 (CHEMBL4018882) DESCRIPTION: Positive allosteric modulation of human C-terminal eYFP-fused human NY2 receptor expressed in African green monkey COS7 cells co-expressing delta6Galphaqi4-myr assessed as potentiation of neuropeptide Y-mediated Ca2+ flux by measuring pancreatic polypeptide EC50 at 30 uM treated at 20 secs post baseline detection followed by addition of ….

The target of test [8] is T1, Neuropeptide Y receptor type 4. Briefly: Effect on neuropeptide Y-mediated displacement of 125I-pancreatic polypeptide from human C-terminal eYFP-tagged NY4 receptor expressed in HEK293 cell membranes assessed as neuropeptide Y pKi at 30 uM after 5 hrs by scintillation counting (Rvb = 7.9 +/- 0.2 No_unit). For orientation: In a radioligand displacement assay an active substance lowers the binding of a labelled ligand.

A short description of test [9]: Positive allosteric modulation of human C-terminal eYFP-tagged NY4 receptor expressed in HEK293 cells assessed as potentiation of neuropeptide Y-induced arrestin 3 recruitment by measuring neuropeptide Y pEC50 at 30 uM after 30 mins by BRET assay (Rvb = 5.9 +/- 0.15 No_unit).
The target of test [10] is T1, Neuropeptide Y receptor type 4. Description: ASSAY_NAME: ChEMBL_1668991 (CHEMBL4018879) DESCRIPTION: Positive allosteric modulation of human NY4 receptor expressed in African green monkey COS7 cells co-expressing delta6Galphaqi4-myr assessed as potentiation of pancreatic polypeptide induced-calcium flux by measuring pancreatic polypeptide EC50 at 30 uM treated at 20 secs post baseline detection followed by addition of pancreatic polypeptide ….

Test [11] has the same target. Description: Positive allosteric modulation of human NY4 receptor expressed in African green monkey COS7 cells co-expressing delta6Galphaqi4-myr assessed as potentiation of peptide YY induced-calcium flux by measuring peptide YY EC50 at 30 uM treated at 20 secs post baseline detection followed by addition of peptide YY after 140 secs by Fluo2-AM fluorescent dye based-assay (Rvb = 2.6 nM). The procedure, abridged: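 COS7 cells stably co-expressing human Y4R-eYFP fusion and chimeric Δ6Gαqi4-myr, seeded overnight in 96-well format; loaded with 2.4 μM Fluo2-AM in HBSS/20 mM HEPES/probenecid, 60 min at 37 °C. Two-addition FlexStation read (ex 485/em 525 nm): compound or DMSO after 20 s baseline, PYY at 140 s. Response as x-fold over basal, normalized to PP; duplicates, ≥3 independent experiments.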

The nature of test [12]: Positive allosteric modulation of human NY4 receptor expressed in African green monkey COS7 cells co-expressing delta6Galphaqi4-myr assessed as potentiation of neuropeptide Y induced-calcium flux by measuring neuropeptide Y pEC50 at 30 uM treated at 20 secs post baseline detection followed by addition of neuropeptide Y after 140 secs by Fluo2.
In test [13] the target is T1, Neuropeptide Y receptor type 4. Briefly: Positive allosteric modulation of human C-terminal eYFP-tagged NY4 receptor expressed in HEK293 cells assessed as potentiation of pancreatic polypeptide-induced arrestin 3 recruitment by measuring pancreatic polypeptide EC50 at 30 uM after 30 mins by BRET assay (Rvb = 5.6 nM).
Test [14] can be described thus: Positive allosteric modulation of human C-terminal eYFP-tagged NY4 receptor expressed in HEK293 cells assessed as potentiation of neuropeptide Y-induced arrestin 3 recruitment by measuring neuropeptide Y EC50 at 30 uM after 30 mins by BRET assay (Rvb = 1380 nM).
For test [15], the target named is T1, Neuropeptide Y receptor type 4. Description: Positive allosteric modulation of human NY4 receptor expressed in African green monkey COS7 cells co-expressing delta6Galphaqi4-myr assessed as potentiation of peptide YY induced-calcium flux by measuring peptide YY pEC50 at 30 uM treated at 20 secs post baseline detection followed by addition of peptide YY after 140 secs by Fluo2-AM fluorescent dye based-assay (Rvb = 8.6 +/- 0.08 No_unit). The procedure, abridged: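 COS7 cells stably co-expressing Y4R-eYFP and Δ6Gαqi4-myr were seeded overnight. They were loaded with 2.4 μM Fluo2-AM in HBSS/20 mM HEPES/[…] for 60 min at 37 °C, then kept in assay buffer. Fluorescence was read at ex 485/em 525 nm. Compound was added after a 20 s baseline and peptide at 140 s. Response was taken as x-fold over basal, normalized to the DMSO control, and fitted to an operational model of allosterism. Duplicates, at least three independent runs.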

A short description of test [16]: Positive allosteric modulation of human NY4 receptor expressed in African green monkey COS7 cells co-expressing delta6Galphaqi4-myr assessed as potentiation of pancreatic polypeptide induced-calcium flux by measuring pancreatic polypeptide pEC50 at 30 uM treated at 20 secs post baseline detection followed by addition of pancreatic polypeptide.

T1 sequence (P50391 whole entry C240R): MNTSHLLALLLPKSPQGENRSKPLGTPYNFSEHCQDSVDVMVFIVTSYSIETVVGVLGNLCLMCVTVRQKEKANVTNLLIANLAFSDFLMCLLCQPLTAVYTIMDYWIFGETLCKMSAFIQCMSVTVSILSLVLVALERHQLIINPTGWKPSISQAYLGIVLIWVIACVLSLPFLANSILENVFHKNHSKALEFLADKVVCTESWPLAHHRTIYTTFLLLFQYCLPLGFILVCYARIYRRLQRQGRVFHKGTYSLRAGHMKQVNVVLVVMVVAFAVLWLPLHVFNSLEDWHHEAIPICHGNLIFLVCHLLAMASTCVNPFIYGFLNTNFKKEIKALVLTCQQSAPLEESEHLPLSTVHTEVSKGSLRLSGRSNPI

With `CC(C)(C)c1ccc(OC2CCCCC2O)cc1` (stereo unspecified), the pKi in test [1] and in test [8] was 8.20 throughout. Further, the pEC50 in [2] is 8.40; in test [3] it was 6.07; in [4], 10.40; in test [5] it was 6.10; in test [6] it was 9.40; in test [7], 10.20. The pEC50 is 6.40 in [9]; 10.52 in [10]; 9.30 in test [11]; 9.40 in [12]; 8.35 in test [13]; 6.35 in test [14]. For the same compound, the results for the pEC50 in test [15] and in test [16] were 9.30 and 10.40, respectively.

Usually pKi stands for the negative decadic logarithm of the Ki, by convention in mol/L. Broadly, the pEC50 is the negative decadic logarithm of the EC50, by convention in mol/L.
